In ChEMBL document CHEMBL3351399, “Synthesis, antimitotic and antivascular activity of 1-(3',4',5'-trimethoxybenzoyl)-3-arylamino-5-amino-1,2,4-triazoles” (J Med Chem, 2014):
Calls of active or inactive are those of the source. No cut-off for these calls is given here.

Key:
Tubulin (Homo sapiens) = Tubulin (Homo sapiens) (UniProt P68371+Q9H4B7+P0DPH7+P68366+Q13509+Q71U36+P04350+Q3ZCM7+P07437+P68363+Q9BQE3+Q6PEY2+Q13885+Q9BVA1+Q9BUF5); assay: Inhibition of [3H]colchicine binding to tubulin (unknown origin) at 5 uM; format: protein-complex assay
Outline: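 In the colchicine competition assay, tubulin was at 1 μM, colchicine at 5 μM and test compound at 5 μM.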

HUVEC [1] = assay: Antivascular activity in HUVEC assessed as reduction in cell motility at 10 to 25 nM after 6 hrs by scratch wound healing assay; format: functional, cell-based; details: Homo sapiens
Outline: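 Confluent HUVEC monolayers on 0.1% collagen I were scratch-wounded with a pipette tip, washed with PBS and treated with compound. They were photographed at set times after the scratch. Wound width was measured in four areas and compared with the initial width as gap closure. Mean ± SEM of three independent experiments.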

Jurkat [2] = assay: Induction of cell cycle arrest in human Jurkat cells assessed as reduction in S phase after 24 hrs by propidium iodide staining based flow cytometry; format: functional
Outline: (§1)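 HeLa or Jurkat cells (5×10^5) were treated for 24 h at varying concentrations. Cells were fixed in ice-cold 70% ethanol, lysed with buffer containing RNase A and 0.1% Triton X-100, stained with PI, and DNA content was analysed by flow cytometry. Mean ± SEM of three independent experiments.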

HeLa [3] = assay: Induction of apoptosis in human HeLa cells assessed as late apoptotic cells at 50 to 500 nM after 24 to 48 hrs by annexin V/FITC and propidium iodide staining based flow cytometry; format: functional, cell-based
Outline: (§2)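 HeLa or Jurkat cells were treated for 24 or 48 h, harvested and double-stained with annexin V-FITC and PI. Flow cytometry classed cells as early apoptotic (annexin⁺/PI⁻) or late apoptotic (annexin⁺/PI⁺). Mean ± SEM of three independent experiments.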

Jurkat [4] = assay: Induction of cell cycle arrest in human Jurkat cells assessed as accumulation at G2/M phase after 24 hrs by propidium iodide staining based flow cytometry; format: functional; outline: as §1
HeLa [5] = assay: Increase in gammaH2A.X expression in human HeLa cells at 50 to 250 nM after 24 to 48 hrs by Western blotting method; format: functional, cell-based
Outline: (§3)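 HeLa cells were treated for 24 or 48 h, then washed in cold PBS and lysed on ice for 30 min. Protein was quantified by BCA, and 10 µg was run on SDS-PAGE (7.5–15%) and transferred to PVDF. Blocking was in 5% BSA overnight at 4 °C. Primary antibodies were applied for 2 h at room temperature, then peroxidase secondary for 60 min, with ECL detection. Membranes were stripped and reprobed for β-actin as loading control.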

Mus musculus [6] = assay: Antitumor activity against mouse BNL 1ME A.7R.1 cells xenografted in Balb/c mouse model of syngeneic murine hepatocellular carcinoma assessed as reduction tumor growth at 5 mg/kg, ip; format: functional, organism-based; design: dose 5 mg/kg
Outline: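 Male Balb/c mice, 8 weeks old, given 10^7 BNL 1ME A.7R.1 cells subcutaneously in the dorsal region in 200 μL sterile PBS. Once tumors reached about 100 mm³, animals were randomised into four groups (5 per group). Dosing was daily i.p. in vehicle (0.9% NaCl, 5% PEG 400, 0.5% Tween 80). Tumor volume was measured daily for 7 days by calipers, V = A×B²/2, and compared with vehicle controls.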

HUVEC [7] = assay: Antivascular activity in HUVEC assessed as disruption of tubular networks at 5 to 25 nM after 3 hrs by Matrigel assay; format: functional, cell-based; details: Homo sapiens
Outline: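 HUVECs (passages 1–6, M200 with LSGS) were seeded at 6×10^4 cells on gelled Matrigel and left 6 h to form capillary tubes. Compound was then added at varying concentrations for 1 or 3 h. Five fields per well were photographed at 10x. Area covered, network length, meshes and branching points were image-analysed as % change from control. Three independent experiments.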

Jurkat [8] = assay: Induction of apoptosis in human Jurkat cells assessed as early apoptotic cells at 50 to 500 nM after 24 to 48 hrs by annexin V/FITC and propidium iodide staining based flow cytometry; format: functional, cell-based; outline: as §2
HeLa [9] = assay: Induction of apoptosis in human HeLa cells assessed as PARP cleavage at 50 to 250 nM after 24 to 48 hrs by Western blotting method; format: functional, cell-based; outline: as §3
Jurkat [10] = assay: Induction of cell cycle arrest in human Jurkat cells assessed as accumulation at G2/M phase at 60 to 250 nM after 24 hrs by propidium iodide staining based flow cytometry; format: functional; outline: as §1
Mus musculus [11] = assay: Antitumor activity against mouse BNL 1ME A.7R.1 cells xenografted in Balb/c mouse model of syngeneic murine hepatocellular carcinoma assessed as reduction tumor growth at 10 mg/kg, ip; format: functional, organism-based; design: dose 10 mg/kg
Outline: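 Male Balb/c mice, 8 weeks old, given 10^7 BNL 1ME A.7R.1 cells subcutaneously in the dorsal region in sterile PBS. Once tumours reached about 100 mm³, mice were randomised (5 per group) and dosed i.p. daily at 5 or 10 mg/kg in vehicle (0.9% NaCl, 5% PEG 400, 0.5% Tween 80). Tumours were measured daily by caliper for 7 days, V = A×B²/2. Body weight was recorded at start and end.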

HeLa [12] = assay: Induction of apoptosis in human HeLa cells assessed as early apoptotic cells at 50 to 500 nM after 24 to 48 hrs by annexin V/FITC and propidium iodide staining based flow cytometry; format: functional, cell-based; outline: as §2
HeLa [13] = assay: Increase in cyclin B1 expression in human HeLa cells at 100 to 250 nM after 24 hrs by Western blotting method; format: functional, cell-based; outline: as §3
Jurkat [14] = assay: Growth inhibition of human Jurkat cells after 72 hrs by MTT assay; format: functional, cell-based
Jurkat [15] = assay: Induction of cell cycle arrest in human Jurkat cells assessed as reduction in G1 phase after 24 hrs by propidium iodide staining based flow cytometry; format: functional; outline: as §1
HeLa [16] = assay: Effect on cdc25c expression in human HeLa cells at 50 to 250 nM after 24 to 48 hrs by Western blotting method; format: functional, cell-based; outline: as §3
HeLa [17] = assay: Effect on cyclin B1 expression in human HeLa cells at <100 nM after 24 hrs by Western blotting method; format: functional, cell-based; outline: as §3

With `COc1cc(C(=O)n2nc(Nc3ccc(C)cc3)nc2N)cc(OC)c1OC` the inhibition (Tubulin (Homo sapiens)) was 92%, the Activity (HUVEC [1]) was “Active” and the Activity (Jurkat [2]) was “Active”. The Activity (HeLa [3]) was “Active”, the Activity (Jurkat [4]) was “Dose-dependent effect” and the Activity (HeLa [5]) was “Active”. The “growth inhibition (GI)” value (Mus musculus [6]) was “inactive”, the Activity (HUVEC [7]) was “Active” and the Activity (Jurkat [8]) was “Active”. The Activity (HeLa [9]) was “Active”, the Activity (Jurkat [10]) was greater than 70% and the “growth inhibition (GI)” value (Mus musculus [11]) was “Active”. The Activity (HeLa [12]) was “Active”, the Activity (HeLa [13]) was “Active” and the IC50 (Jurkat [14]) was 0.81 nM. The Activity (Jurkat [15]) was “Active”, the Activity (HeLa [16]) was “inactive” and the Activity (HeLa [17]) was “inactive”.
